Assay results: the EternaBench riboswitch data

Tested on: MS2 coat protein
Experiment: apparent Kd, MS2 coat protein; higher = weaker binding; RNA-MaP array; FMN 200 µM where present
How it was run: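 The apparent Kd comes from binding curves fitted cluster by cluster, filtered, and summarised as a median. Those curves followed SNAP-549-labelled MS2 coat protein from 0.7 or 1.5 nM, doubling to 3 µM, on Illumina sequencing-chip clusters where stalled E. coli RNA polymerase had transcribed the designs, without and then with constant ligand. The buffer was 100 mM Tris-HCl pH 7.5, 80 mM KCl, 4 mM MgCl2, BSA, DTT, yeast tRNA and Tween-20, and green signal was normalised to red-channel RNA signal and control-cluster median Fmax.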

[1] = designed as: ON switch for flavin mononucleotide, no ligand
[2] = ligand present: flavin mononucleotide, designed as: ON switch for flavin mononucleotide
[3] = designed as: OFF switch for flavin mononucleotide, no ligand
[4] = ligand present: flavin mononucleotide, designed as: OFF switch for flavin mononucleotide

Sequence | apparent Kd [1] [nM] | apparent Kd [2] [nM] | apparent Kd [3] [nM] | apparent Kd [4] [nM]
AAGAAAUGGGAGUGAUCUGGUUCCGAGGAUAUAGGCAUCGGUACAUGAGGAUCACCCAUGUCCGACUAGAAGGCGGACGGGUCC | 34.1 | 8.76 | – | –
AGUAACAGAGGAUAUACUGUUUUAUGUGUUUGUUAUUUUAAACAUGAGGAUCACCCAUGUAGAAGGCUGAAUAA | – | – | 24.3 | 23.4
ACAAAGCAUGUAGGAUAUCCAUUGCGUCGCGAUGGAGAAGGACAACACACAUGAGGAUCACCCAUGUGAUCACCCAUGUCAUGU | – | – | 866 | 1210
AAGUUUUUACAAGGAUAUCAGUUGUUUAUAAAUUAAACAUGAGGAUCACCCAUGUAACAAAGGAGUGAGAAGGUGUGAUGGAAA | 545 | 283 | – | –
UUUUAGGGAGGAUAUACAUUUUUUUUAUUAUCCUCAUUAUUACAUGAGGAUCACCCAUGUAGAAGGCCCAUUUU | – | – | 60.7 | 146
AUUAAUUAAUUAAUACAUGAGGAUCACCCAUGUAAUAAGAUCAAGGAUAUCAGCUCGAUUAGAGCUGAGAAGGUGAUCACAUGU | 772 | 223 | – | –
CGUACUGAAGUAAGGAUAUUGUCUCGGAUACGAAACAAGAAGGUACAUGAGGAUCACCCAUGUUGACAGUACGA | – | – | 16.6 | 16.7
AUACUGAGCGUAAAUUACCUUAACAUGAGGAUCACCCAUGUGGAGGAUAUUGACCUAGCAAAGCUCGAGAAGGCCACUGGGAUG | – | – | 17.5 | 18.1
GUCAGCUCGUGAGGAUAUACAACACUGCUUCGGCAGUGUAUAAAGAUCACAUGAGGAUCACCCAUGUAGAAGGCACGAGCUGAU | – | – | 15.2 | 213
CAGUGCAAUGUAGGAUAUGCUCAGGAUAACUGAGCAGAAGGACAUGAGGAUCACCCAUGUAAAAUGAAAGAUAAUAAAGCACUG | – | – | 16.6 | 49.9
GCUCUUGUCAAGAAGGGCUCGCGGUACGCUGCAGCAGGAUAUUGACAUGAGGAUCACCCAUGUCGACCGGAACAUCAUUGAGGG | – | – | 26.2 | 178
CGAUGGUAUAUAGGAUAUCAUGUGCAAACAUGAGGAUCACCCAUGUAGGAACGUCAGUUCAAUAAUGAGAAGGAUAUACCAUCG | 35.1 | 10.9 | – | –
GUCAGCUCGUGAGGAUAUACAUGUGCUGGAAACAGCACUAUUAAAUUCACAUGAGGAUCACCCAUGUAGAAGGCACGAGCUGAU | – | – | 15.4 | 19.1
AGUAAGAUGCAGAAGGUGUCAGCGAGAGCUGCGACAUGAGGAUCACCCAUGUACCGGUGACGGUACAAGGAUAUGCAUCUUACA | 882 | 360 | – | –
AUCUUGCGAGGAUAUACUUACUUUUUUUCAUUUGGUUGCGAACAUGAGGAUCACCCAUGUAGAAGGUGCAUAAC | – | – | 27.6 | 23.6
ACGACGAAAGUCGAACGAUGUAGCAGAAGGACAUGAGGAUCACCCAUGUCAGCUGUGACCUCAAAAUAGGAUAUGCUACAUCGA | – | – | 36.6 | 47.6
UUAAUUAUACAAGGAUAUCUAUUGUUGUUUCGACAUACAUGAGGAUCACCCAUGUUAGUAUGUUUAGAGAAGGUGUAUUUUCAG | 29 | 25.7 | – | –
GUAGCAUACCGAGGAUAUCUAUACCGGAAACGGACAUGAGGAUCACCCAUGUGGCGAAAGCCUUGGGAGAAGGCGGAAUGCUAC | 20.8 | 11.6 | – | –
CCAUAAAAGAUCCAUUUUUACAACAUGAGGAUCACCCAUGUGCAGGAUAUCGUGAAAGUAAAAUACGAGAAGGGCAAGAACUGC | – | – | 106 | 130
UUGUUAUAUGUAGGAUAUGCGUAUUAUUAUUAUGCAGAAGGACAUGAGGAUCACCCAUGUAUGUUGUUGUUAUAUAUUAUAUAU | – | – | 22.9 | 26.2
ACAUGAGGAUCACCCAUGUAGAUACUAGAAGGGUAAGACUAGUAGUUACAUGACGACCAAGCAUUACAGGAUAUAGGAAUUGGA | 81.2 | 39.2 | – | –
UUUGUGUAAGGAUAUCACUACCGGGUCCGGACGCCCGCAGAUGAGAAGGUACAUGAGGAUCACCCAUGUCCCUA | – | – | 19.7 | 26.4
AUGUACCUAGGAUAUACAUGAGGAUCACCCAUGUUAACUUUGCAAUCAAGUUAAUAUUGUAGAAGGAGGUGAAA | – | – | 61.5 | 107
GCAUCACAUGAGGAUCACCCAUGUCUUCGGAGUCGAGGAUAUGGUCACUGUAAACAGUGGCCAGAAGGCGAGAUGC | 48.1 | 31.6 | – | –

Sequence | apparent Kd [1] [nM] | apparent Kd [2] [nM] | apparent Kd [3] [nM] | apparent Kd [4] [nM]
AAUUCACAUGAGGAUCACCCAUGUCAGGAUAUGGUUACGCGGGUUUCGGUGCGUGUGGCCAGAAGGGACAGCUA | – | – | 65 | 80.5
CUGUGAGGGAUCCAGAAUUACAACAUGAGGAUCACCCAUGUACAGGAUAUAGGGUUGAUAGGCGCCUAGAAGGGUAUGAUCACG | – | – | 632 | 584
GCCCUUUCUGAGGAUAUUAUCUGGUUCGAUUGAUAAGAAGGCAGUACAUGAGGAUCACCCAUGUGGUUCGUUUG | – | – | 99.6 | 242
CGAACCCGAGGAUAUCGUAAACCCGACAUGAGGAUCACCCAUGUCAUCCUCACGGCGCCACGAGAAGGCGGUGUUU | – | – | 56.5 | 160
CAUGUCCUCACAGGAUAUGCUGGACUUUGUCCAGCAGAAGGGUGAACAUGAGGAUCACCCAUGUAGUGGACAUGUAUAUUUAAU | 543 | 276 | – | –
ACCAUAAACAUAGGAUAUAGAAUAAGAACUACUUACAUGAGGAUCACCCAUGUUAUAUUUGGGUACUAGAAGGAUGAGUGUUAA | 387 | 259 | – | –
GGCUACGUUUCGUAGCAGUGUCAUCGAGAAGGCCCUGACAUGAGGAUCACCCAUGUUGUUACAUGGGAGGAUAUCGAUGAUACA | 12.5 | 4.96 | – | –
AGCGCGGUCCACUUGGACGCCUACGAGGAUAUCCCGUCACAUGAGGAUCACCCAUGUAGGCGCAUGGAGAAGGCGUAGAAAUCA | 152 | 13.7 | – | –
GUCAGCUCGUGAGGAUAUACAACACUGCUUCGGCAGUGUAUUAAGAUCACAUGAGGAUCACCCAUGUAGAAGGCAGGAGCUGAU | – | – | 15.7 | 250
UCAUUUAUUACAGGAUAUGUUAGUAUUCAGUUGUUUGGUUAUUACUUAUUUACAGAAGGGUAGAACAUGAGGAUCACCCAUGUA | 407 | 329 | – | –
CCUCCACAUGAGGAUCACCCAUGUCAGGAUAUCGUGUGUUUUUUUUCGGUCUUGCGUGCGAGAAGGGACGUCUU | – | – | 35.6 | 39.4
AUCAGCUCGUCAGGAUAUACGUCAAUGCGUCAGCAGUGUGGUAAGAUCACAUGAGGAUCACCCAUGUAGAAGGGACGAGCUGAU | – | – | 125 | 572
CACGGAUAGUAGAAGGGUGACAUGAGGAUCACCCAUGUACACAUGCGUAUUAAAGUAUGUGAUACACAGGAUAUACUAUCCGUG | 76.3 | 321 | – | –
CUGGUGUGAGGAUAUCAGGGCACGCCCAAGGGCGUACCAAAUGAGAAGGCACAUGAGGAUCACCCAUGUGGGAC | – | – | 36.5 | 160
UUUAAUUAGUAAGGAUAUACUAGUGAUUAGCUUGUAGAAGGUACAGUCUUAUGUAUAACAAAUUAACAUGAGGAUCACCCAUGU | 10.6 | 7.99 | – | –
UAUUAACACGAAGGAUAUGGUUACAUGAGGAUCACCCAUGUAUGUAUAUUGAUCUAGAUUUUUGACCAGAAGGUCGUGAGUAAA | – | – | 23.9 | 38.2
UUUUUACGAGGAUAUCGUUUUUUUCACAUGAGGAUCACCCAUGUUGUUUAUGUUGCGUUGCGAGAAGGCGUUUGUU | – | – | 27.4 | 22.8
UGCUAGUCAGGAUAUACGAACAUGUCGCCAGAUGUCAAGGUACAUGAGGAUCACCCAUGUAGAAGGGACUAGAA | – | – | 39.2 | 107
GCCAUCUCAUGAGGAUAUGCUCCCGUGUCGGGAGCAGAAGGCAUGUCAUAAGACAUGAGGAUCACCCAUGUAGUUAAGAUGGCA | 263 | 11.1 | – | –
UAUUUAAUCUCAGGAUAUAACAUUACAUACAAAUUAGAAGGGAGAACAUGAGGAUCACCCAUGUACAUGAGGAUCACCCAUGUU | 692 | 576 | – | –
CCUUUCCGAGGAUAUACAUGAGGAUCACCCAUGUGAUCCUAAGGCUGAUCAAGCCUAUGUAGAAGGCGCAAAUC | – | – | 133 | 182
CAACUGAGCGUAAAUUACCUGAACAUGAGGAUCACCCAUGUGGAGGAUAUUGACUUAGCAAAACUCGAGAAGGCCACUGGGAUG | – | – | 39 | 18.2
AAUCCACAUGAGGAUCACCCAUGUGAGGAUAUGAUACUAUGUACUUCGGUACAUAGUAUCAGAAGGCACGGAUC | – | – | 33.2 | 50.4
UUUUAGUGAGGAUAUGUGGCUUCGAUCGUGAGAUCGAGGCUACAGAAGGCACAUGAGGAUCACCCAUGUUCCUC | – | – | 38.3 | 597
